In ChEMBL document CHEMBL2150950, “Effect of 4-aryl-2-methyl-5-nitro-1,4-dihydropyridine-3-carboxylates on the guinea pig papillary muscle and isolated human vena saphena magna that is used for coronary artery bypass grafting” (2011):
The source made the active and inactive calls. The calls are words filed in the database; no cut-off is given here.

What was measured:
[1] = Vasodilatory activity in human vena saphena magna assessed as reduction in phenylephrine-induced smooth muscle contraction at 100 uM relative to baseline contraction; type: functional; parameters: scale not given: the % may be the effect or the level left
Summary of the method: (§1)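 Saphenous vein rings came from 37 CABG patients. They were bathed in Tyrode's solution (mM: NaCl 137, KCl 5.4, CaCl2 1.8, MgCl2 0.9, Tris HCl 10, glucose 5; pH 7.4), equilibrated 45–60 min and washed every 15 min. Rings were precontracted with 10^-4 M phenylephrine, then given cumulative test agent at 10^-7 to 10^-4 M. Isometric relaxation was recorded, as means ± SE.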

[2] = Vasodilatory activity in human vena saphena magna assessed as reduction in phenylephrine-induced smooth muscle contraction at 0.1 uM; type: functional; parameters: scale not given: the % may be the effect or the level left; summary of the method: as §1
[3] = Vasodilatory activity in human vena saphena magna assessed as relaxation of phenylephrine-induced smooth muscle contraction at 10^-7 to 10^-4 M; type: functional; summary of the method: as §1
[4] = Ionotropic effect in guinea pig right ventricle papillary muscles assessed as contraction force at 10^-6 M by force transduction assay relative to untreated control (reference value: 100%); type: functional, Cavia porcellus, Papillary muscle
[5] = Ionotropic effect in guinea pig right ventricle papillary muscles assessed as contraction force at 10^-7 M by force transduction assay relative to untreated control (reference value: 100%); type: functional, Cavia porcellus, Papillary muscle
[6] = Ionotropic effect in guinea pig ventricle papillary muscles assessed as lengthening of 90% repolarized cardiac action potential duration time at 10^-4 M by microelectrode technique relative to untreated control (reference value: 132 to 176 APD50 ms); type: functional, Cavia porcellus, Papillary muscle
[7] = Ionotropic effect in guinea pig ventricle papillary muscles assessed as lengthening of 90% repolarized cardiac action potential duration time at 10^-5 M by microelectrode technique relative to untreated control (reference value: 132 to 176 APD50 ms); type: functional, Cavia porcellus, Papillary muscle
[8] = Ionotropic effect in guinea pig ventricle papillary muscles assessed as lengthening of 90% repolarized cardiac action potential duration time at 10^-6 M by microelectrode technique relative to untreated control (reference value: 132 to 176 APD50 ms); type: functional, Cavia porcellus, Papillary muscle
[9] = Ionotropic effect in guinea pig ventricle papillary muscles assessed as lengthening of 90% repolarized cardiac action potential duration time at 10^-7 M by microelectrode technique relative to untreated control (reference value: 132 to 176 APD50 ms); type: functional, Cavia porcellus, Papillary muscle
[10] = Ionotropic effect in guinea pig ventricle papillary muscles assessed as lengthening of 50% repolarized cardiac action potential duration time at 10^-4 M by microelectrode technique relative to untreated control (reference value: 132 to 176 APD50 ms); type: functional, Cavia porcellus, Papillary muscle
[11] = Ionotropic effect in guinea pig ventricle papillary muscles assessed as lengthening of 50% repolarized cardiac action potential duration time at 10^-5 M by microelectrode technique relative to untreated control (reference value: 132 to 176 APD50 ms); type: functional, Cavia porcellus, Papillary muscle
[12] = Ionotropic effect in guinea pig ventricle papillary muscles assessed as lengthening of 50% repolarized cardiac action potential duration time at 10^-6 M by microelectrode technique relative to untreated control (reference value: 132 to 176 APD50 ms); type: functional, Cavia porcellus, Papillary muscle
[13] = Ionotropic effect in guinea pig ventricle papillary muscles assessed as lengthening of 50% repolarized cardiac action potential duration time at 10^-7 M by microelectrode technique relative to untreated control (reference value: 132 to 176 APD50 ms); type: functional, Cavia porcellus, Papillary muscle
[14] = Ionotropic effect in guinea pig ventricle papillary muscles assessed as lengthening of 25% repolarized cardiac action potential duration time at 10^-4 M by microelectrode technique relative to untreated control (reference value: 84 to 104 APD25 ms); type: functional, Cavia porcellus, Papillary muscle
[15] = Ionotropic effect in guinea pig ventricle papillary muscles assessed as lengthening of 25% repolarized cardiac action potential duration time at 10^-5 M by microelectrode technique relative to untreated control (reference value: 84 to 104 APD25 ms); type: functional, Cavia porcellus, Papillary muscle
[16] = Ionotropic effect in guinea pig ventricle papillary muscles assessed as lengthening of 25% repolarized cardiac action potential duration time at 10^-6 M by microelectrode technique relative to untreated control (reference value: 84 to 104 APD25 ms); type: functional, Cavia porcellus, Papillary muscle
[17] = Ionotropic effect in guinea pig ventricle papillary muscles assessed as lengthening of 25% repolarized cardiac action potential duration time at 10^-7 M by microelectrode technique relative to untreated control (reference value: 84 to 104 APD25 ms); type: functional, Cavia porcellus, Papillary muscle
[18] = Ionotropic effect in guinea pig ventricle papillary muscles assessed as lengthening of 10% repolarized cardiac action potential duration time at 10^-4 M by microelectrode technique relative to untreated control (reference value: 37 to 47 APD10 ms); type: functional, Cavia porcellus, Papillary muscle
[19] = Ionotropic effect in guinea pig ventricle papillary muscles assessed as lengthening of […] cardiac action potential duration time at 10^-5 M by microelectrode technique relative to untreated control (reference value: 37 to 47 […] ms); type: functional, Cavia porcellus, Papillary muscle
[20] = Ionotropic effect in guinea pig ventricle papillary muscles assessed as lengthening of 10% repolarized cardiac action potential duration time at 10^-6 M by microelectrode technique relative to untreated control (reference value: 37 to 47 APD10 ms); type: functional, Cavia porcellus, Papillary muscle
[21] = Ionotropic effect in guinea pig ventricle papillary muscles assessed as lengthening of 10% repolarized cardiac action potential duration time at 10^-7 M by microelectrode technique relative to untreated control (reference value: 37 to 47 APD10 ms); type: functional, Cavia porcellus, Papillary muscle
[22] = Ionotropic effect in guinea pig right ventricle papillary muscles assessed as contraction force at 10^-4 M by force transduction assay relative to untreated control (reference value: 100%); type: functional, Cavia porcellus, Papillary muscle
[23] = Ionotropic effect in guinea pig right ventricle papillary muscles assessed as contraction force at 10^-5 M by force transduction assay relative to untreated control (reference value: 100%); type: functional, Cavia porcellus, Papillary muscle

Compound | Activity [4] [%] | Activity [5] [%] | Time [6] [ms] | Time [7] [ms] | Time [8] [ms] | Time [9] [ms] | Time [10] [ms] | Time [11] [ms] | Time [12] [ms] | Time [13] [ms] | Time [14] [ms] | Time [15] [ms] | Time [16] [ms] | Time [17] [ms] | Time [18] [ms] | Time [19] [ms] | Time [20] [ms] | Time [21] [ms] | Activity [22] [%] | Activity [23] [%] | also measured
CCOC(=O)C1=C(C)NC2=C(C(=O)OC2)C1c1ccccc1OC(F)F (stereo unspecified) |  |  |  |  |  |  |  |  |  |  |  |  |  |  |  |  |  |  |  |  | Activity [1]: 19%; Activity [2]: 50%; Activity [3]: Active
COC(=O)C1=C(C)NC(C)=C([N+](=O)[O-])C1c1ccccc1OC(F)F (stereo unspecified) | 112.6 | 114.4 | 176.7 | 175 | 178.3 | 178.3 | 148.5 | 147 | 149 | 144.8 | 109.2 | 110.8 | 110.3 | 101.7 | 53.8 | 55.3 | 54.5 | 51.3 | 111 | 108.3 | 
COC(=O)C1=C(C)NC=C([N+](=O)[O-])C1c1ccccc1C(F)(F)F (stereo unspecified) | 98.5 | 101 | 184 | 175.5 | 172 | 171.5 | 156.5 | 149.8 | 140.5 | 138 | 111.3 | 103.2 | 91.4 | 92.5 | 47 | 44.7 | 38.5 | 40 | 97.8 | 103 | 
COC(=O)C1=C(C)NC=C([N+](=O)[O-])C1c1ccccc1OC(F)F (stereo unspecified) | 73.5 | 78.85 | 220 | 217 | 202 | 190 | 178 | 177 | 161 | 153 | 112.6 | 111.6 | 93.7 | 90.6 | 39.5 | 39.5 | 35 | 36 | 92.8 | 90.3 | 
COC(=O)C1=C(C)NC(C)=C([N+](=O)[O-])C1c1ccccc1C(F)(F)F (stereo unspecified) | 155 | 123 | 223.5 | 217 | 218.2 | 220 | 133.8 | 129 | 133.8 | 135.6 | 89 | 85.1 | 91 | 92.7 | 42.7 | 41 | 42 | 44.5 | 176 | 175 | Activity [1]: 19%; Activity [2]: 50%; Activity [3]: Active
CCCOCCOC(=O)C1=C(C)NC=C([N+](=O)[O-])C1c1ccc(C(F)(F)F)cc1 (stereo unspecified) | 83.7 | 89.5 | 189.6 | 188 | 180 | 166.7 | 158.7 | 161.2 | 149.6 | 136.6 | 101 | 103.3 | 96 | 91 | 38.2 | 37.5 | 36 | 35 | 73 | 81 | 
